From PubChem BioAssay
Hits are enriched below; roughly 1.9% of the tested compounds scored in any of these assays.
NR2E3 ag-1 = activates human NR2E3 receptor; Q9Y5X4; CHO-S Gal4-NCOR/VP16-NR2E3 two-hybrid, luciferase; inhibition of corepressor binding, % at 3.98 µM; 0.35% of 360,000 active; AID 602229;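 active means inhibition above the mean of all tested compounds plus 3 SD, cut at about 70% in these data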;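 further: 0% = DMSO with NR2E3 transfected cells and 100% = cells lacking NR2E3 construct; higher means lower luciferase signal from less NR2E3 corepressor binding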
MT1-MMP act inh = inhibitors of human MT1-MMP activation; AID 651647; 0.061% of 360,000 active; GFP/RFP ratio change, % at 20 µM; HT1080 RFP-PRO-GFP cells, GFP/RFP ratio fluorescence, overnight; percent of plate control window, DMSO zero; P50281;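 active means GFP/RFP ratio change of at least 30% with cell ATP level not reduced by more than half and red fluorescence within 50% of control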
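Assay system: HT1080 cells carrying an RFP-PRO-GFP reporter | Dosing: Single dose of 20 µM compound, 1% DMSO final | Incubation: Cells overnight before dosing, compound overnight, 37 °C, 5% CO2 | Evaluation: GFP/RFP fluorescence ratio | Control set: DMSO and RFP-L50D-GFP cell wells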
PG9 Ab binder = binds the HIV-1 gp120 antibody PG9; TR-FRET gp120-PG9 antibody binding; inhibition, % at 6.7 µM; 0.43% of 360,000 active; AID 624416; in the data active means inhibition above about 8.5%
Rev-erbA mod = modulates human Rev-erb alpha binding to DNA; 0.79% of 370,000 active; AID 1259318; P20393; Rev-erbα–FITC-DNA binding, fluorescence polarization, 90 min; activity, % at 10 µM;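 active means activity above about 14%, limit read from the data; passing the limit was not always enough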;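 further: 0% = DMSO wells with 35 nM protein and 100% = DMSO wells with 750 nM protein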
Target sequence (P20393 whole entry, looked up): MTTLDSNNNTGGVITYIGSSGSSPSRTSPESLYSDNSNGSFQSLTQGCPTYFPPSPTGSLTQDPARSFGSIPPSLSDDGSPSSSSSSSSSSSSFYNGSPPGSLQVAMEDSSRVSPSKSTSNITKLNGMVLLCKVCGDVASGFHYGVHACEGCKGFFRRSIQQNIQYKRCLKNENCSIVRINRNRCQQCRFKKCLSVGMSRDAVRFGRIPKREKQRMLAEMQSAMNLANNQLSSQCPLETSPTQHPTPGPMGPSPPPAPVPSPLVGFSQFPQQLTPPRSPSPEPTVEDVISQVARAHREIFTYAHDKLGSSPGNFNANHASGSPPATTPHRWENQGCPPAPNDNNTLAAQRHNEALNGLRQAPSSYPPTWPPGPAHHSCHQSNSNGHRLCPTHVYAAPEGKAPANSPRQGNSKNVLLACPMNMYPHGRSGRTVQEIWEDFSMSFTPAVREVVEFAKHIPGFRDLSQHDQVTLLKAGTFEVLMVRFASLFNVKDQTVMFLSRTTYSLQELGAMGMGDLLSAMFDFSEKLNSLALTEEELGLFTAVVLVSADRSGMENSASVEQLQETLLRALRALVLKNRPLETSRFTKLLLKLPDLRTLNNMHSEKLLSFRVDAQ
SKN-1 inh = inhibitors of C. elegans SKN-1; 0.49% of 360,000 active; C. elegans VP596 Pgst-4::GFP/RFP ratio, acrylamide-induced, 24 h; inhibition, % at 21.8 µM; AID 624304;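 active means interference check ratio from 0.5 to 1.5 plus GFP to RFP signal ratio inhibition reaching or exceeding a fixed threshold, cut at about 30% in these data, passing the limit was not always enough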
NR2E3 ag-2 = activates human photoreceptor nuclear receptor NR2E3; inhibition of corepressor binding, % at 4.78 µM; AID 2300; 0.12% of 320,000 active; GST-NR2E3/biotin-RetCOR TR-FRET, 1536-well; Q9Y5X4;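 active means percent inhibition above the cutoff of mean plus 3 SD of all tested compounds, set per screening campaign, cut at about 20% in these data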;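 further: 0% = DMSO wells and 100% = biotin wells as full block of FRET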
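System: GST-tagged NR2E3 plus biotinylated RetCOR corepressor; Amount: 1.35 nM GST-tagged NR2E3 final; Dosing: single nominal compound dose of 4.8 µM; Schedule: 5 h incubation at 4 °C; Technique: TR-FRET with europium anti-GST and streptavidin-D2, 340 nm excitation; Controls: biotin wells as high control, 0.6% DMSO wells as low control.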
NR2E3 ag conf = confirmation of human NR2E3 agonists; shares compounds with NR2E3 ag-1; CHO-S mammalian two-hybrid NR2E3-NCOR, luciferase luminescence; inhibition, % at 3.98 µM; 51% of 2,300 active; AID 624378;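 active means average inhibition above a cutoff equal to the mean inhibition of all tested compounds plus one SD, cut at about 70% in these data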;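 further: 0% = DMSO in NR2E3 cells and 100% = DMSO in cells lacking NR2E3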
VP16 counter = reduces GAL4-VP16 reporter signal in NR2E3 counterscreen; shares compounds with NR2E3 ag-1; CHO-S GAL4-VP16 luciferase reporter, luminescence; 29% of 2,300 active; inhibition, % at 3.98 µM; AID 624379;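 active means mean inhibition above a cutoff equal to the average over all tested compounds plus one standard deviation, cut at about 70% in these data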;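 further: luciferase from a UAS reporter driven by GAL4-VP16 transactivation; 0% = DMSO with VP16-transfected cells and 100% = DMSO with cells lacking VP16; higher means less reporter light so more repression of VP16 activity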
The depositor's hits bear a star; . = no result shown.

SMILES	NR2E3 ag-1	MT1-MMP act inh	PG9 Ab binder	Rev-erbA mod	SKN-1 inh	NR2E3 ag-2	NR2E3 ag conf	VP16 counter
COc1ccc(F)cc1CSc1nnnn1-c1ccc(O)cc1	15	-1	1	7	-1	-2	.	.
CN1CCCCC(NC(=O)c2cccc([N+](=O)[O-])c2)C1=O (stereo not given)	.	.	1	4	.	.	.	.
CCCOc1cccc(C2C(C(=O)c3ccco3)=C(O)C(=O)N2CCN(CC)CC)c1 (stereo not given)	-4	-1	-1	0	-3	4	.	.
C[C@@H]1CN([C@@H](C)CO)C(=O)CCCn2nncc2CO[C@@H]1CN(C)C(=O)C1CC1	.	.	1	0	.	.	.	.
Cc1ccc(-n2c(SCC(=O)c3ccc4ccccc4c3)nnc2-c2cccnc2)cc1	.	.	.	2	.	.	.	.
Cc1nn(-c2nc3ccccc3[nH]2)c(=O)c2ccccc12	53	2	2	-2	25	3	65	25
CC(=O)N1c2ccc(S(=O)(=O)N3CCC(C(=O)Nc4cccc(C)c4)CC3)cc2CC1C (stereo not given)	33	0	-1	1	-4	-2	.	.
CCc1nnc(NC(=O)c2nc(S(=O)(=O)Cc3ccc(C)cc3)ncc2Cl)s1	54	0	-2	1	2	3	59	13
O=NN(CC(=O)NNc1ccccc1)CC(=O)NNc1ccccc1	73*	2	-1	2	-16	.	74*	-2
Cc1cc(C)c(C#N)c(SCC(=O)N2CCCCC2)n1	-24	6	0	-1	1	1	.	.
CCc1[nH]nc(C(=O)N2CCCC(C(=O)c3cccc(C(F)(F)F)c3)C2)c1C (stereo not given)	49	3	-3	-5	6	-4	20	31
CC1(C)NC(=O)N(CCCCOc2ccc(Cl)cc2)C1=O	-5	6	0	4	8	2	.	.
CCC[C@@H]1C[C@@H](C(=O)N[C@H]([C@H]2O[C@H](SC)[C@H](O)[C@@H](O)[C@H]2O)[C@H](C)O)N(C)C1	.	.	.	-4	.	.	.	.
Cc1ccnc2c1ccc1cccnc12	74*	3	1	1	-4	.	17	-11
CN1C(=O)c2cc(NC(=O)C3CCCCC3)ccc2OC[C@H]2O[C@@H](CC(=O)NC3CCCC3)CC[C@H]21	.	.	.	-7	.	.	.	.
CC(=O)c1ccc(OCc2cc(C(=O)N3CCC(c4ccncc4)CC3)no2)cc1	90*	-11	-3	-3	4	-4	71*	74*
COc1ccccc1NS(=O)(=O)c1ccc(NN=C2CCCC2)c([N+](=O)[O-])c1	64	2	1	3	6	1	65	63
CN1C(=O)CS(=O)c2ccc(C(=O)NCCC3=CCCCC3)cc21 (stereo not given)	48	-3	0	-6	6	0	3	12
Cc1nc2ccccc2c2oc(C(=O)NCc3ccc4c(c3)OCO4)cc12	70	0	-2	-1	8	-2	54	56
O=C1N[C@H](Cc2ccccc2)COC(=O)[C@H](Cc2ccc(F)cc2)C/C=C\C[C@H]1CC(=O)N(CCO)Cc1ccccc1	62	-7	0	2	28	.	63	16
CCCNC(=O)Cn1cccc1C(=O)c1ccccc1	89*	-1	0	0	-16	-2	22	11
O=c1cc(C(F)(F)F)[nH]c2ccc(C(F)(F)F)cc12	93*	11	0	3	14	-2	101*	91*
NC(=S)NN=C1c2ccccc2-c2cc(Br)ccc21	85*	2	0	10	19	.	-5	-27
